# Results: the RNAGym collection of RNA variant scans (doi:10.1126/science.aae0568)
# Variants at the floor of the assay were thinned out.
# B1: tRNA (parent)
# chain: GUUCCGUUGGCGUAAUGGUAACGCGUCUCCCUCCUAAGGAGAAGACUGCGGGUUCGAGUCCCGUACGGAACG
# Variants of: B1
# Assay: yeast fitness relative to wild type (ratio to wild type); higher = fitter; tRNA-Arg(CCU), competitive growth, 37 C, YPD
# Method in brief: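 A pool of Saccharomyces cerevisiae strains, each with a tRNA-Arg(CCU) gene variant at the native genomic locus, was competed in YPD at 37°C for 24 hours across six parallel replicates. The variants had been chemically synthesised at a 3% per-site mutation rate over 69 sites, and gene amplicons before and after competition were read by 100-nucleotide paired-end sequencing. Darwinian fitness relative to wild type rested on changes in genotype frequencies. Genotypes required ≥ 100 starting reads, and estimates < 0.5 were set to 0.5.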
row,Variant,yeast fitness
1,C5U A42G G51C,0.549
2,C5U A21G G25A A42U G58A,0.744
3,C5U A20G A37G G67A,≤ 0.5
4,C5U A14U,0.718
5,C5U A14G,0.77
6,C5U A15C G18A G23A U35C A42G C49A,≤ 0.5
7,C5U C11U C24G C61U C62G A65C,≤ 0.5
8,C5U A20C G58A,≤ 0.5
9,C5U C22A A42C C55G A57C C62U,≤ 0.5
10,C5U A20U A36U,≤ 0.5
11,C5U A14G A43G,0.553
12,C5U A37C C46U U53C A69C,≤ 0.5
13,C5U A20C,1.1
14,C5U A20G,0.904
15,C5U A57C,0.659
16,C5U A57G,0.807
17,C5G U47A G52A G68C,≤ 0.5
18,C5U A43U G56C G68U,0.635
19,C5U A43U C49U C61A C66U,≤ 0.5
20,C5U C11A C24G C27G A36U G38C,≤ 0.5
21,C5U A14C U35C,≤ 0.5
22,C5U A20C C31A C34G A57G A65U,0.593
23,C5U A20U A45U,0.582
24,C5U A14U G48A C66U,≤ 0.5

row,Variant,yeast fitness
1,C5U C11U U28C C34G A40G A43G C46G G52A C55U C66U,≤ 0.5
2,C5U C11U G25C,0.694
3,C5U C22A C62G,0.546
4,C5G U54C G56A,0.729
5,C5U C11U G17A C31G G68A,≤ 0.5
6,C5U C11A U54C G63A,≤ 0.5
7,C5U A15U U35C A45C,≤ 0.5
8,C5U C11U A15G G48C G63U A70U,≤ 0.5
9,C5U A20U G67A,0.882
10,C5U A37C G39C,≤ 0.5
11,C5U A21U C30G A42G U59C C66G G68A,≤ 0.5
12,C5U A15C C29U G58C,≤ 0.5
13,C5U A15U C27G,≤ 0.5
14,C5U A14C C27U C33G C55G C61U,≤ 0.5
15,C5U A20G C61U,0.711
16,C5U A14U C30U G39C C60A A70C,≤ 0.5
17,C5U A14G C33U G50C C55U A57G,≤ 0.5
18,C5U C11A A40G C55A C66A,≤ 0.5
19,C5U A20U U26A C34U C49A A57C C62U,≤ 0.5
20,C5U C22G A45C,0.566
21,C5U A15U C55A,≤ 0.5
22,C5U A20C C24U C34G,≤ 0.5
23,C5U C11U C30G C61A,≤ 0.5
24,C5U A69U,0.972

row,Variant,yeast fitness
1,C5U C22A C61U A65C,≤ 0.5
2,C5U A40U G44A C61A,≤ 0.5
3,C5U C11A U13C C24G C30G C60U A69U,≤ 0.5
4,C5U A21G C24A A42C,≤ 0.5
5,C5U C11G C24U A42C A65C,0.605
6,C5U A37G A43C C62U,0.541
7,C5U A37G A45C C61G A70U,≤ 0.5
8,C5U A40C C46A U54A,0.55
9,C5U A14U A21G G68C,0.588
10,C5U A15C A21U,≤ 0.5
11,C5U A20G U47C,≤ 0.5
12,C5U A20U C24U C27U A45G,≤ 0.5
13,C5U A20G C24G U26G A37C A57G C66A,≤ 0.5
14,C5U A14G G50C C55U A57G G68A,≤ 0.5
15,C5U C11U U32C C49U,0.537
16,C5U A14C A45C,≤ 0.5
17,C5U A42C C66U,0.793
18,C5U C11G U13G G23C C34U U59C C66U,≤ 0.5
19,C5U A15U C29U C31U C34U G48C G68A,≤ 0.5
20,C5U A43U C49U C66U,≤ 0.5
21,C5U A45C G58C,0.977
22,C5U A14G A36G G68C,≤ 0.5
23,C5U A40U A42G,≤ 0.5
24,C5U A20U A70U,0.842

row,Variant,yeast fitness
1,C5U A36U A45U,≤ 0.5
2,C5U A45C C55U G68C,0.57
3,C5U C11A A69U,≤ 0.5
4,C5U A20G A37G,0.524
5,C5U A21U C30G C66U,≤ 0.5
6,C5U A42U A69U,0.728
7,C5U A14U C55G A65G,0.566
8,C5U C11U A21U,0.696
9,C5U A14G C22U,≤ 0.5
10,C5U A14G C22A,≤ 0.5
11,C5U A21G A42U G50C,≤ 0.5
12,C5U A20C C66U,0.616
13,C5U A20C C66A,0.51
14,C5U A15C G23C G56A,≤ 0.5
15,C5U A21U C33U C62U A70C,≤ 0.5
16,C5U A14G C24U U32G A43G C66U,≤ 0.5
17,C5U A15C C34G A40U A43C C49G G50A C60U,0.583
18,C5U A15U,0.671
19,C5U A14U C27G G38C G63A,≤ 0.5
20,C5U A37G U47G A69G,≤ 0.5
21,C5U A57C C62U,0.54
22,C5U A21U C30G C60G A70C,≤ 0.5
23,C5U A20G C31G U47C G48C,≤ 0.5
24,C5U A14C G68C,≤ 0.5

row,Variant,yeast fitness
1,C5U A14G C33G A40G C60G,≤ 0.5
2,C5U A15C U32A U47C,≤ 0.5
3,C5U A21U C30G C33U C66A,≤ 0.5
4,C5U A20U C49A,≤ 0.5
5,C5U A15U G17A G44C,≤ 0.5
6,C5U A21U C29G G58C,≤ 0.5
7,C5U C22G C29A A45U A70U,0.539
8,C5U A37C U47C C61U,≤ 0.5
9,C5U A15G G17C C66U,≤ 0.5
10,C5U A37C C46G C60U,≤ 0.5
11,C5U A14G G68C,0.57
12,C5U A15C G18A U35C A42G C49A,0.586
13,C5U A14U C30U G39C C60A,≤ 0.5
14,C5U C22G C29G,0.602
15,C5U C11U A40U G48A C49U,0.709
16,C5U A21U C30G,0.632
17,C5U C11U C46U G51A C66U,≤ 0.5
18,C5U C11A U26A C29U C30A C31U,≤ 0.5
19,C5U C11G C33A,0.557
20,C5G U64C,0.978
21,C5U C22G C24G C30A C31U,≤ 0.5
22,C5U A14G C46G A65U,≤ 0.5
23,C5U A21G A37G G39C G44C C46A U54C A65C,≤ 0.5
24,C5U A65C G67C,0.566

row,Variant,yeast fitness
1,C5U A37G A43C C46U C62U,≤ 0.5
2,C5U A21C A42G C61G,≤ 0.5
3,C5U A14C A15U G17A U26C A42U A45C G63C G68U,≤ 0.5
4,C5U A20G G44C,0.764
5,C5U A42G U47A,0.619
6,C5U A21G C27U A69U,≤ 0.5
7,C5U A21C G23A C49A G52A G56C A57C,0.508
8,C5U A14C G52C A65U,≤ 0.5
9,C5U A21G C24G U28G,≤ 0.5
10,C5U A40U A45G C46U,0.986
11,C5U A36C A43G U54A C55G A69U,≤ 0.5
12,C5U A20U A40C,≤ 0.5
13,C5G U47C C61A G68U,≤ 0.5
14,C5U A15C A36U A65C,≤ 0.5
15,C5U C11U U53G G56A C61U,≤ 0.5
16,C5U A65U A69U,0.623
17,C5U A37G A43C U59C C62U,≤ 0.5
18,C5U A43G A45G,0.669
19,C5U A20C G68C,0.542
20,C5U A37C A40C G51A C55A G58A,0.529
21,C5U A14C C24U A36G A70U,≤ 0.5
22,C5U A14C C31A A40U C60A,≤ 0.5
23,C5U A21G C33G G38A C60A,≤ 0.5
24,C5G U59G A65G,0.614

row,Variant,yeast fitness
1,C5U A43C A69C,0.802
2,C5U A45C,1.06
3,C5U C11U A14C C61A,≤ 0.5
4,C5U C11A C24G C27G A36U G38C G67C,≤ 0.5
5,C5U C11G C33A G67A,≤ 0.5
6,C5U A15C G18A U35C A42G,≤ 0.5
7,C5U A43U G48A C61G A70C,≤ 0.5
8,C5U A45C C62U,0.768
9,C5U A45C C62A,0.701
10,C5U A45G G63A,0.708
11,C5U A20U C30U C46U U47G,≤ 0.5
12,C5U C11U A21G C24G A42U A43C U53G A57C,≤ 0.5
13,C5U A20U C55G G68A,≤ 0.5
14,C5U A57C G58C U59G C66U,≤ 0.5
15,C5U A15G A20U,0.662
16,C5U A15G A20U A42G G63A,≤ 0.5
17,C5U A65G,0.94
18,C5U A42C,1.01
19,C5U A42G,0.728
20,C5U C11U A14C,0.731
21,C5U A15U G23C A45U C62A,≤ 0.5
22,C5U A14G U26C C30U A42C C61U,≤ 0.5
23,C5U C11U C46U,0.752
